The results in this text go back to ChEMBL document CHEMBL4330179, “De Novo Discovery of Nonstandard Macrocyclic Peptides as Noncompetitive Inhibitors of the Zika Virus NS2B-NS3 Protease” (ACS Med Chem Lett, 2019).

Data set [1] concerns the target T1, Nonstructural protein 3 (Zika virus, UniProt A0A024AXB9). Nature of the data set: Non-competitive inhibition of C-terminal His6-tagged linked Zika virus NS2B-NS3 protease domain expressed in Escherichia coli Bl21(DE3) using Bz-Nle-Lys-Lys-Arg-AMC as substrate after 30 mins by Cornish-Bowden plot analysis. Summed up:
(§1)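 Fluorogenic substrate Bz-Nle-Lys-Lys-Arg-AMC against linked gZiPro, run at four substrate concentrations across a range of inhibitor concentrations. Ki comes from nonlinear least-squares fits to a noncompetitive inhibition model, and the mode is checked on Cornish–Bowden plots.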

The target of data set [2] is T1, Nonstructural protein 3. Nature of the data set: Inhibition of C-terminal His6-tagged linked Zika virus NS2B-NS3 protease domain expressed in Escherichia coli Bl21(DE3) using Bz-Nle-Lys-Lys-Arg-AMC as substrate after 30 mins by fluorophotometric method. Summed up: as §1
Data set [3] addresses T1, Nonstructural protein 3. As to the kind of experiment: Binding affinity to C-terminal His6-tagged linked Zika virus NS2B-NS3 protease domain by SPR analysis. An outline of the steps: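 Dissociation constants measured by surface plasmon resonance, with the linked Zika NS2B-NS3 protease (gZiPro) immobilized on the chip.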
(In SPR one partner is held on a chip, and binding of the other changes the refractive index at the surface.)

Data set [4] concerns the target T1, Nonstructural protein 3. As to the kind of experiment: Inhibition of C-terminal His6-tagged unlinked Zika virus NS2B-NS3 protease domain expressed in Escherichia coli Bl21(DE3) using Bz-Nle-Lys-Lys-Arg-AMC as substrate after 30 mins by fluorophotometric method. An outline of the steps: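 Unlinked Zika NS2B-NS3 protease at 0.5 nM with Bz-Nle-Lys-Lys-Arg-AMC substrate.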

In data set [5] the target is Genome polyprotein (dengue virus type 2, UniProt P29990). Nature of the data set: Inhibition of C-terminal His6-tagged linked Dengue virus serotype 2 NS2B-NS3 protease domain expressed in Escherichia coli Bl21(DE3) preincubated for 15 mins followed by Abz-Nle-Lys-Arg-Arg-Ser-3-(NO2)Tyr substrate addition and measured for 15 mins by fluorescence method. Summed up:
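DENV-2 NS2B-NS3 protease used at 100 nM against the FRET substrate Abz-Nle-Lys-Arg-Arg-Ser-3-(NO2)Tyr. IC50 values were calculated for a substrate concentration of 50 μM.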

Data set [6] concerns the target Genome polyprotein (West Nile virus, UniProt P06935). Nature of the data set: Inhibition of C-terminal His6-tagged linked West Nile virus NS2B-NS3 protease domain expressed in Escherichia coli Bl21(DE3) preincubated for 15 mins followed by AbzGly-Leu-Lys-Arg-Gly-Gly-3-(NO2)Tyr substrate addition and measured for 15 mins by fluorescence method. Summed up:
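West Nile virus NS2B-NS3 protease at 150 nM with internally quenched substrate Abz-Gly-Leu-Lys-Arg-Gly-Gly-3-(NO2)Tyr. IC50 is calculated for 50 μM substrate.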

In data set [7] the target is T2, Nonstructural protein 3 (Zika virus) (UniProt A0A024AXB9). As to the kind of experiment: Competitive inhibition of C-terminal His6-tagged linked Zika virus NS2B-NS3 protease domain expressed in Escherichia coli Bl21(DE3) using Bz-Nle-Lys-Lys-Arg-AMC as substrate after 30 mins by Cornish-Bowden plot analysis.
T2 sequence (A0A024AXB9 as listed by the source): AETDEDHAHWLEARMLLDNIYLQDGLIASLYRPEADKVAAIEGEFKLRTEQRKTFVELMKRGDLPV
Data set [8] in a line: Selectivity index, ratio of IC50 for C-terminal His6-tagged linked Dengue virus serotype 2 NS2B-NS3 protease domain expressed in Escherichia coli Bl21(DE3) to Ki for non-competitive inhibition of C-terminal His6-tagged linked Zika virus NS2B-NS3 protease domain expressed in Escherichia coli Bl21(DE3).
The nature of data set [9]: Selectivity index, ratio of IC50 for C-terminal His6-tagged linked West Nile virus NS2B-NS3 protease domain expressed in Escherichia coli Bl21(DE3) to Ki for non-competitive inhibition of C-terminal His6-tagged linked Zika virus NS2B-NS3 protease domain expressed in Escherichia coli Bl21(DE3).
Data set [10] has as its target Prothrombin (Homo sapiens) (UniProt P00734). Nature of the data set: Inhibition of thrombin (unknown origin) at 25 uM using Boc-Val-Pro-Arg-AMC as substrate preincubated for 15 mins followed by substrate addition and measured for 10 mins by fluorescence assay. An outline of the steps: (§2)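 Serine protease counter-screens (thrombin, trypsin), tested up to a highest concentration of 25 or 50 μM.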

The next data set has as its target Trypsin (Homo sapiens) (UniProt P07477+P07478+P35030). Nature of the data set: Inhibition of trypsin (unknown origin) at 25 uM using Boc-Val-Pro-Arg-AMC as substrate preincubated for 15 mins followed by substrate addition and measured for 10 mins by fluorescence assay. Format: protein assay. An outline of the steps: as §2
The next data set deals with Huh-7. Nature of the data set: Cytotoxicity against human HuH7 cells assessed as reduction in cell viability up to 12.5 uM after 24 to 48 hrs by CellTiter-Blue assay. Format: cell-based. Summed up:
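Huh-7 cells exposed to compounds for 24 h and 48 h. Metabolic activity is read as % reduction relative to nontreated cells, with 80% viability used as the cutoff.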
A general note: The colour change of resazurin is a common sign of viable cells or microbes.

Data set [11] addresses T2, Nonstructural protein 3 (Zika virus). Nature of the data set: Inhibition of C-terminal His6-tagged unlinked Zika virus NS2B-NS3 protease domain expressed in Escherichia coli Bl21(DE3) at 200 to 400 nM using Bz-Nle-Lys-Lys-Arg-AMC as substrate after 30 mins in presence of cn-716 by fluorophotometric method.

Structures are written as SMILES. The source made the active and inactive calls. Positions of bridges follow the written chain, without caps; N, C: chain ends. Non-standard residues stand in square brackets, D forms with d. Residues, ends and D or L forms follow the SMILES beside them. NMeY = CN[C@@H](Cc1ccc(O)cc1)C(=O)O; NMeF = CN[C@@H](Cc1ccccc1)C(=O)O; NMeS = CN[C@@H](CO)C(=O)O; Sar = CNCC(=O)O Some results are limits rather than exact numbers.

Genome polyprotein (dengue virus type 2, UniProt P29990), sequence (P29990 1346-1475 limits assumed): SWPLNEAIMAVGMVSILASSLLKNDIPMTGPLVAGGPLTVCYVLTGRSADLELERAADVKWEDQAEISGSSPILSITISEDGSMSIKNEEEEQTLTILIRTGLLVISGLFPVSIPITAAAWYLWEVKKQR
Genome polyprotein (dengue virus type 2, UniProt P29990), sequence (P29990 1476-2093 limits assumed): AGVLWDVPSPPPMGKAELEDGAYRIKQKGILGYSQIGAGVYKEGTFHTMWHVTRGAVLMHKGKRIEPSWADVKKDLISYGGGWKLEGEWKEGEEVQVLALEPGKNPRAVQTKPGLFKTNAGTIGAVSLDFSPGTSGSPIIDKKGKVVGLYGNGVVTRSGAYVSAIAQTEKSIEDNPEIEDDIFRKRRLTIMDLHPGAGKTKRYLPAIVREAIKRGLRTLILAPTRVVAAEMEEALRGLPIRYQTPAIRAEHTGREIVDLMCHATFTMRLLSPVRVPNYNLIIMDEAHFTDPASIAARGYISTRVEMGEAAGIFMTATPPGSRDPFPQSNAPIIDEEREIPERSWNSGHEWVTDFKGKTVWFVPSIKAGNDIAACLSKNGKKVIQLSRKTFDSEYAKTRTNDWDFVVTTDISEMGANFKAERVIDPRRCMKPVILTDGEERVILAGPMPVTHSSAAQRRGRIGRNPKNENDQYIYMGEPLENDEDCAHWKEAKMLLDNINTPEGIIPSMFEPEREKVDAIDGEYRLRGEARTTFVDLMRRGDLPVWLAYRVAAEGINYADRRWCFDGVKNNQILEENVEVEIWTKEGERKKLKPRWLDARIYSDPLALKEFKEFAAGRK
Genome polyprotein (West Nile virus, UniProt P06935), sequence (P06935 1371-1501 limits assumed): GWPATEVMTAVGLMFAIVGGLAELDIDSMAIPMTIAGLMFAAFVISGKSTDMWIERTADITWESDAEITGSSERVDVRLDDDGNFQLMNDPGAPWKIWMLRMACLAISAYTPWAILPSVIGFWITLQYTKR
Genome polyprotein (West Nile virus, UniProt P06935), sequence (P06935 1502-2120 limits assumed): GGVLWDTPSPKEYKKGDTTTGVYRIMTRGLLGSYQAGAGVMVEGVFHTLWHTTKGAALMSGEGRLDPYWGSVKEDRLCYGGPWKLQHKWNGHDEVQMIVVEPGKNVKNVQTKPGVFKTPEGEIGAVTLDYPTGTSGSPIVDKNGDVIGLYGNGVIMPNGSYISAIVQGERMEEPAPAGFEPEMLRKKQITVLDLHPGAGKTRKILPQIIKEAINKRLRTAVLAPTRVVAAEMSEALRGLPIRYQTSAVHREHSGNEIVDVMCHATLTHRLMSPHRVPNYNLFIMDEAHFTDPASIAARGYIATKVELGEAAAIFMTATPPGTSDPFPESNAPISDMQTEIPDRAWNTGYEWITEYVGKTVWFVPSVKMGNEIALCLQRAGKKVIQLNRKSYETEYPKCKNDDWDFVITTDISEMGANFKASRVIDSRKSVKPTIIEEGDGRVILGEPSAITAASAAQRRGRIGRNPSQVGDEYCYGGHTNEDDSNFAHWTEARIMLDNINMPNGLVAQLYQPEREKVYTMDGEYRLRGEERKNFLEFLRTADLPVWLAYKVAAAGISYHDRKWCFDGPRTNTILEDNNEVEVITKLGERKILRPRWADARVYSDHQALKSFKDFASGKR
T1 sequence (A0A024AXB9 whole entry, the tested form may be a part): as the sequence (A0A024AXB9 as listed by the source) above

In general, Ki refers to the equilibrium dissociation constant of an inhibitor or competing ligand from its target. The IC50 is the concentration at which inhibition is half-maximal. The Kd is a measure of binding affinity in units of concentration. Low values mean tighter binding, high ones weaker binding. Compound `CC[C@H](C)[C@@H]1NC(=O)[C@H](C)NC(=O)[C@@H](Cc2ccc(O)cc2)NC(=O)CSC[C@@H](C(N)=O)NC(=O)[C@H](CC(N)=O)NC(=O)[C@H](CC(C)C)N(C)C(=O)[C@H](Cc2ccc(O)cc2)NC(=O)[C@H](CCCCN)NC(=O)[C@H](CC(N)=O)NC(=O)[C@H](Cc2ccc(O)cc2)NC(=O)[C@H](Cc2ccc(OC)cc2)N(C)C(=O)[C@H]([C@@H](C)CC)NC1=O` yielded a Ki on Nonstructural protein 3 [1] of 3500 nM. Besides, the IC50 at Nonstructural protein 3 [2] was 7100 nM; on Nonstructural protein 3 [4], 3200 nM; against Genome polyprotein [5] it was > 20000 nM; at Genome polyprotein [6], > 20000 nM. In addition, the affinity on Nonstructural protein 3 [3], expressed as Kd, was 168 nM. Besides, the inhibition result in data set [7] is “inactive”.
As to `CC(C)C[C@@H]1NC(=O)[C@H]([C@@H](C)O)NC(=O)[C@H](Cc2ccc(O)cc2)NC(=O)CSC[C@@H](C(N)=O)NC(=O)[C@H](Cc2ccccc2)NC(=O)[C@H](Cc2ccccc2)NC(=O)[C@H]([C@@H](C)O)NC(=O)CN(C)C(=O)[C@H](CC(N)=O)NC(=O)[C@H](Cc2cnc[nH]2)NC(=O)[C@H](Cc2ccccc2)NC(=O)[C@@H]2CCCN2C1=O` ({CH2CO}-YTLPFHN[Sar]TFFC-NH2; thioether N-12), the Ki on Nonstructural protein 3 [1] was > 100000 nM. Besides, at Nonstructural protein 3 [3], the Kd came to 5 nM. Besides, the IC50 on Nonstructural protein 3 [4] is ≥ 50000 nM; on Genome polyprotein [5], > 20000 nM; on Genome polyprotein [6], > 20000 nM. Further, in [7], the inhibition result is “inactive”.
On Nonstructural protein 3 [1], `COc1ccc(C[C@H]2C(=O)N[C@@H](Cc3ccccc3)C(=O)N[C@H](C(N)=O)CSCC(=O)N[C@@H](Cc3ccc(O)cc3)C(=O)N[C@@H]([C@@H](C)O)C(=O)N[C@@H](CC(N)=O)C(=O)N[C@@H](Cc3ccccc3)C(=O)N[C@@H](Cc3ccc(O)cc3)C(=O)N[C@@H](CC(C)C)C(=O)N[C@@H](Cc3ccc(O)cc3)C(=O)N3CCC[C@H]3C(=O)N[C@@H](Cc3ccc(O)cc3)C(=O)N2C)cc1` ({CH2CO}-YTNFYLYPY[NMeY](Me)FC-NH2; thioether N-12) yielded a Ki of 2000 nM. Besides, the half-inhibitory concentration (IC50) against Nonstructural protein 3 [2] was 3300 nM; at Nonstructural protein 3 [4], 2200 nM; on Genome polyprotein [5], > 20000 nM; on Genome polyprotein [6], > 20000 nM. On Nonstructural protein 3 [3], the Kd was determined as 8 nM. For the same compound, the Selectivity Index in [8] and in data set [9] was > 10 throughout. Further, in [7], the inhibition result is “inactive”.
At Nonstructural protein 3 [1], `CC[C@H](C)[C@@H]1NC(=O)[C@H](CC(N)=O)NC(=O)[C@H](C(C)C)NC(=O)[C@H](CC(C)C)NC(=O)[C@H]([C@@H](C)O)NC(=O)[C@H](CC(N)=O)NC(=O)[C@H](Cc2ccc(OC)cc2)N(C)C(=O)[C@H]([C@@H](C)CC)NC(=O)[C@H](CCCCN)NC(=O)[C@H](Cc2c[nH]c3ccccc23)NC(=O)[C@H](Cc2ccc(O)cc2)NC(=O)CSC[C@@H](C(N)=O)NC1=O` ({CH2CO}-YWKI[NMeY](Me)NTLVNIC-NH2; thioether N-12) came in with a Ki of 800 nM. For the same compound, the IC50 at Nonstructural protein 3 [2] is 1320 nM; against Nonstructural protein 3 [4], 1500 nM; at Genome polyprotein [5], > 10000 nM; against Genome polyprotein [6], > 10000 nM. At Nonstructural protein 3 [3], this compound gave a Kd of 20 nM. For the same compound, the inhibition result (in data set [10]; at Trypsin (Homo sapiens); in data set [7]) was “inactive” in each case. The values for the Selectivity Index in data set [8] and in data set [9] were 4 and 9, respectively. For the same compound, in the data set with Huh-7, the Activity result was “Non-Toxic”.
The compound `COc1ccc(C[C@H]2C(=O)N[C@@H](CCCCN)C(=O)N(C)[C@@H](Cc3ccccc3)C(=O)N[C@@H](CCCCN)C(=O)N(C)[C@@H](CO)C(=O)N(C)[C@@H](Cc3ccc(OC)cc3)C(=O)N[C@@H](CCCCN)C(=O)N(C)[C@@H](Cc3ccc(OC)cc3)C(=O)N(C)[C@@H](Cc3ccc(OC)cc3)C(=O)N[C@@H](CCCCN)C(=O)N[C@H](C(N)=O)CSCC(=O)N[C@@H](Cc3ccc(O)cc3)C(=O)N2C)cc1` ({CH2CO}-Y[NMeY](Me)K[NMeF]K[NMeS][NMeY](Me)K[NMeY](Me)[NMeY](Me)KC-NH2; thioether N-12) gave a Ki at Nonstructural protein 3 [1] of 440 nM. In addition, the IC50 against Nonstructural protein 3 [2] was 620 nM; on Nonstructural protein 3 [4], 250 nM; against Genome polyprotein [5], 1700 nM; against Genome polyprotein [6] it was 3900 nM. The Kd on Nonstructural protein 3 [3] was 9 nM. Further, the inhibition entry (in data set [10]; at Trypsin (Homo sapiens); in [7]) was “inactive” in each case. The inhibition result in [11] was “Active”. In addition, the Selectivity Index in [8] and in [9] was > 10 throughout. The Activity entry with Huh-7 is “Non-Toxic”.
Consider `CC[C@H](C)[C@@H]1NC(=O)CN(C)C(=O)[C@H](Cc2ccc(O)cc2)NC(=O)CSC[C@@H](C(N)=O)NC(=O)[C@@H]2CCCN2C(=O)[C@H]([C@@H](C)CC)NC(=O)[C@H](Cc2ccc(OC)cc2)N(C)C(=O)[C@H](Cc2ccc(OC)cc2)N(C)C(=O)[C@H](CC(N)=O)NC(=O)[C@H](Cc2ccc(O)cc2)NC(=O)[C@H](CCCCN)NC(=O)[C@H](C)NC1=O` ({CH2CO}-Y[Sar]IAKYN[NMeY](Me)[NMeY](Me)IPC-NH2; thioether N-12), for which the Ki on Nonstructural protein 3 [1] is 20400 nM. Further, the IC50 on Nonstructural protein 3 [2] was 16500 nM; on Nonstructural protein 3 [4], 4600 nM; at Genome polyprotein [5] it was ≥ 20000 nM; against Genome polyprotein [6], ≥ 20000 nM. This compound also showed a Kd on Nonstructural protein 3 [3] of 9 nM. In data set [7], the inhibition entry was “inactive”.
